Laboratory results published in ChEMBL document CHEMBL1125275, “2-[(arylmethyl) amino]-2-methyl-1,3-propanediol DNA intercalators. An examination of the effects of aromatic ring variation on antitumor activity and DNA binding” (J Med Chem, 1991).
The source made the active and inactive calls. The rule behind the calls is not given here.

How the values were obtained:
Mus musculus [1] = species on record: Mus musculus; assay: Percent increase in life span (% ILS) was tested at optimal dose; I indicates inactive; type: functional, organism-based
Method in brief: (§1)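 Preliminary in vivo antitumor screen in mice bearing murine lymphocytic leukemia P388. The read-out is percent increase in life span (% ILS). Highest nontoxic doses used in the assay are reported in parentheses.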

P388 [2] = assay: The compound tested for the highest non-toxic dose in murine lymphocytic leukemia P388.; type: functional, Mus musculus
Method in brief: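 In vivo murine P388 lymphocytic leukemia screen; the value reported is the highest nontoxic dose used in the assay.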

P388 [3] = assay: Antitumor activity in murine lymphocytic leukemia P388 cells; type: functional, Mus musculus; method in brief: as §1
Mus musculus [4] = species on record: Mus musculus; assay: Percent increase in life span (% ILS) was tested at optimal dose.; type: functional
Method in brief: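 In vivo murine P388 lymphocytic leukemia screen; antitumor effect read as percent increase in life span (% ILS).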

Mus musculus [5] = species on record: Mus musculus; assay: Number of animals survived after 30 days of treatment; 0/6.; type: functional
P388 [6] = assay: Lethal dose in murine lymphocytic leukemia P388 cells; type: functional, Mus musculus
Mus musculus [7] = species on record: Mus musculus; assay: Number of animals survived after 30 days; 2/6; type: functional
Mus musculus [8] = species on record: Mus musculus; assay: Number of animals survived after 60 days; 0/6; type: functional
P388 [9] = assay: The compound tested for the lethal dose in murine lymphocytic leukemia P388.; type: ADME; details: mouse
Mus musculus [10] = species on record: Mus musculus; assay: Number of animals survived after 30 days; 6/8; type: functional
Mus musculus [11] = species on record: Mus musculus; assay: Number of animals survived after 60 days; 3/6; type: functional
Mus musculus [12] = species on record: Mus musculus; assay: Number of animals survived after 30 days; type: functional
Mus musculus [13] = species on record: Mus musculus; assay: Number of animals survived after 30 days; 1/6; type: functional
Mus musculus [14] = species on record: Mus musculus; assay: Number of animals survived after 30 days; 3/6; type: functional
Mus musculus [15] = species on record: Mus musculus; assay: Number of animals survived after 30 days; 4/6; type: functional

CC(CO)(CO)NCc1ccc2cc3ccccc3cc2c1.Cl
ILS (Mus musculus [1]): inactive | Highest non-toxic dose (P388 [2]): 250 mg/kg | Optimal dose (P388 [3]): 250 mg/kg

CC(CO)(CO)NCc1ccc2c(ccc3ccccc32)c1.Cl
ILS (Mus musculus [4]): 33% | No. of animals survived (Mus musculus [5]): 0 | LD20 (P388 [6]): 175 mg/kg | Optimal dose (P388 [3]): 200 mg/kg

CC(CO)(CO)NCc1c2ccccc2cc2c1ccc1ccccc12
ILS (Mus musculus [4]): 180% | No. of animals survived (Mus musculus [7]): 2 | No. of animals survived (Mus musculus [8]): 0 | LD20 (P388 [6]): 220 mg/kg | Optimal dose (P388 [3]): 180 mg/kg

CC(CO)(CO)NCc1ccc2c(ccc3c4ccccc4ccc23)c1
ILS (Mus musculus [1]): inactive | LD20 (P388 [6]): 450 mg/kg | Optimal dose (P388 [3]): 450 mg/kg

CC(CO)(CO)NCc1ccc(-c2ccccc2)cc1.Cl
ILS (Mus musculus [1]): inactive | Highest non-toxic dose (P388 [2]): 283 mg/kg | Optimal dose (P388 [3]): 283 mg/kg

CC(CO)(CO)NCc1ccc2c(c1)-c1cccc3cccc-2c13.Cl
ILS (Mus musculus [1]): inactive | Highest non-toxic dose (P388 [2]): 166 mg/kg | Optimal dose (P388 [3]): 150 mg/kg

CC(CO)(CO)NCc1cc2cccc3ccc4cccc1c4c32.Cl
ILS (Mus musculus [4]): 45% | No. of animals survived (Mus musculus [5]): 0 | LD20 (P388 [6]): 40 mg/kg | Optimal dose (P388 [3]): 40 mg/kg

CC(CO)(CO)NCc1c2ccccc2cc2ccccc12.Cl
ILS (Mus musculus [4]): 30% | No. of animals survived (Mus musculus [5]): 0 | LD20 (P388 [6]): 150 mg/kg | Optimal dose (P388 [3]): 150 mg/kg

CC(CO)(CO)NCc1cc2c3c(cccc3c1)-c1ccccc1-2.Cl
ILS (Mus musculus [4]): 105% | No. of animals survived (Mus musculus [5]): 0 | LD20 (P388 [9]): 160 mg/kg | Optimal dose (P388 [3]): 160 mg/kg

CC(CO)(CO)NCc1cccc2c1-c1cccc3cccc-2c13.Cl
ILS (Mus musculus [4]): 142% | No. of animals survived (Mus musculus [5]): 0 | LD20 (P388 [9]): 123 mg/kg | Optimal dose (P388 [3]): 100 mg/kg

CC(CO)(CO)NCc1cc2c3ccccc3ccc2c2ccccc12 [CRISNATOL]
ILS (Mus musculus [4]): 215% | No. of animals survived (Mus musculus [10]): 6 | No. of animals survived (Mus musculus [11]): 3 | LD20 (P388 [6]): 120 mg/kg | Optimal dose (P388 [3]): 120 mg/kg

CC(CO)(CO)NCc1ccc2c(c1)Cc1ccccc1-2.Cl
ILS (Mus musculus [1]): inactive | Highest non-toxic dose (P388 [2]): 225 mg/kg | Optimal dose (P388 [3]): 225 mg/kg

CC(CO)(CO)NCc1cc2c3c(ccc4c3c1CCC4)CCC2.Cl
ILS (Mus musculus [1]): inactive | Highest non-toxic dose (P388 [2]): 151 mg/kg | Optimal dose (P388 [3]): 151 mg/kg

CC(CO)(CO)NCc1cccc2c1ccc1ccccc12.Cl
ILS (Mus musculus [4]): 65% | No. of animals survived (Mus musculus [5]): 0 | LD20 (P388 [6]): 225 mg/kg | Optimal dose (P388 [3]): 230 mg/kg

CC(CO)(CO)NCc1cccc2ccc3ccccc3c12.Cl
ILS (Mus musculus [1]): inactive | Highest non-toxic dose (P388 [2]): 269 mg/kg | Optimal dose (P388 [3]): 269 mg/kg

CC(CO)(CO)NCc1cccc2cc3ccccc3cc12.Cl
ILS (Mus musculus [4]): 125% | No. of animals survived (Mus musculus [5]): 0 | LD20 (P388 [6]): 110 mg/kg | Optimal dose (P388 [3]): 120 mg/kg

CC(CO)(CO)NCc1c2ccccc2c2ccc3cccc4ccc1c2c43
ILS (Mus musculus [4]): 100% | No. of animals survived (Mus musculus [5]): 0 | LD20 (P388 [6]): 123 mg/kg | Optimal dose (P388 [3]): 100 mg/kg

CC(CO)(CO)NCc1ccc2cccc3c2c1-c1ccccc1-3.Cl
ILS (Mus musculus [4]): 100% | No. of animals survived (Mus musculus [5]): 0 | LD20 (P388 [9]): 140 mg/kg | Optimal dose (P388 [3]): 140 mg/kg

CC(CO)(CO)NCc1ccc2c3cccc4cccc(c5cccc1c52)c43.Cl
ILS (Mus musculus [4]): 100% | No. of animals survived (Mus musculus [5]): 0 | LD20 (P388 [6]): 425 mg/kg | Optimal dose (P388 [3]): 350 mg/kg

CC(CO)(CO)NCc1ccccc1.Cl
ILS (Mus musculus [1]): inactive | Highest non-toxic dose (P388 [2]): 350 mg/kg | Optimal dose (P388 [3]): 350 mg/kg

CC(CO)(CO)NCc1ccc2c3c(cccc13)-c1ccccc1-2.Cl
ILS (Mus musculus [4]): 190% | No. of animals survived (Mus musculus [12]): 5 | No. of animals survived (Mus musculus [11]): 3 | LD20 (P388 [9]): 110 mg/kg | Optimal dose (P388 [3]): 105 mg/kg

CC(CO)(CO)NCc1cccc2ccc3c4ccccc4ccc3c12
ILS (Mus musculus [4]): 120% | No. of animals survived (Mus musculus [13]): 1 | No. of animals survived (Mus musculus [8]): 0 | LD20 (P388 [6]): 225 mg/kg | Optimal dose (P388 [3]): 225 mg/kg

CC(CO)(CO)NCc1cc2ccccc2c2ccccc12.Cl
ILS (Mus musculus [4]): 60% | No. of animals survived (Mus musculus [5]): 0 | LD20 (P388 [6]): 125 mg/kg | Optimal dose (P388 [3]): 150 mg/kg

CC(CO)(CO)NCc1c2c(cc3ccccc13)Cc1ccccc1-2
ILS (Mus musculus [4]): 210% | No. of animals survived (Mus musculus [14]): 3 | No. of animals survived (Mus musculus [8]): 0 | Highest non-toxic dose (P388 [2]): 250 mg/kg | Optimal dose (P388 [3]): 250 mg/kg

CC(CO)(CO)NCc1ccc(-c2ccccc2)c2ccccc12.Cl
ILS (Mus musculus [1]): inactive | Highest non-toxic dose (P388 [2]): 175 mg/kg | Optimal dose (P388 [3]): 175 mg/kg

CC(CO)(CO)NCc1c2ccccc2cc2cc3ccccc3cc12
ILS (Mus musculus [4]): 165% | No. of animals survived (Mus musculus [7]): 2 | No. of animals survived (Mus musculus [8]): 0 | LD20 (P388 [6]): 60 mg/kg | Optimal dose (P388 [3]): 60 mg/kg

CC(CO)(CO)NCc1ccc2ccc3cccc4ccc1c2c34.Cl
ILS (Mus musculus [4]): 120% | No. of animals survived (Mus musculus [5]): 0 | LD20 (P388 [6]): 275 mg/kg | Optimal dose (P388 [3]): 260 mg/kg

CCCCCCCCCCCCNC(C)(CO)CO.Cl
ILS (Mus musculus [1]): inactive | Highest non-toxic dose (P388 [2]): 75 mg/kg | Optimal dose (P388 [3]): 75 mg/kg

CC(CO)(CO)NCc1ccc2c3ccccc3c3ccccc3c2c1.Cl
ILS (Mus musculus [4]): 100% | No. of animals survived (Mus musculus [5]): 0 | LD20 (P388 [6]): 85 mg/kg | Optimal dose (P388 [3]): 85 mg/kg

CC(CO)(CO)NCc1c2c3c(cccc3c3ccccc13)CC2
ILS (Mus musculus [4]): 200% | No. of animals survived (Mus musculus [14]): 3 | No. of animals survived (Mus musculus [8]): 0 | LD20 (P388 [6]): 70 mg/kg | Optimal dose (P388 [3]): 60 mg/kg

CC(CO)(CO)NCc1ccc2ccccc2c1.Cl
ILS (Mus musculus [1]): inactive | Highest non-toxic dose (P388 [2]): 240 mg/kg | Optimal dose (P388 [3]): 240 mg/kg

CC(CO)(CO)NCc1cccc2ccccc12.Cl
ILS (Mus musculus [1]): inactive | Highest non-toxic dose (P388 [2]): 180 mg/kg | Optimal dose (P388 [3]): 180 mg/kg

CC(CO)(CO)NCc1ccc2ccc3c4ccccc4ccc3c2c1
ILS (Mus musculus [4]): 20% | No. of animals survived (Mus musculus [5]): 0 | LD20 (P388 [6]): 110 mg/kg | Optimal dose (P388 [3]): 110 mg/kg

CC(CO)(CO)NCc1c2c3c(cccc3c3ccccc13)C=C2
ILS (Mus musculus [4]): 225% | No. of animals survived (Mus musculus [15]): 4 | No. of animals survived (Mus musculus [8]): 0 | LD20 (P388 [6]): 125 mg/kg | Optimal dose (P388 [3]): 110 mg/kg

CC(CO)(CO)NCc1cccc2c3ccccc3c3ccccc3c12.Cl
ILS (Mus musculus [4]): 25% | No. of animals survived (Mus musculus [5]): 0 | LD20 (P388 [6]): 165 mg/kg | Optimal dose (P388 [3]): 155 mg/kg

CC(CO)(CO)NCc1ccc2c(ccc3cc4ccccc4cc32)c1
ILS (Mus musculus [4]): 20% | No. of animals survived (Mus musculus [5]): 0 | LD20 (P388 [6]): 200 mg/kg | Optimal dose (P388 [3]): 200 mg/kg

CC(CO)(CO)NCc1ccc2c3c1ccc1cccc(c13)C2
ILS (Mus musculus [4]): 45% | No. of animals survived (Mus musculus [5]): 0 | LD20 (P388 [6]): 300 mg/kg | Optimal dose (P388 [3]): 270 mg/kg

CC(CO)(CO)NCc1ccc2ccc3ccccc3c2c1.Cl
ILS (Mus musculus [4]): 20% | No. of animals survived (Mus musculus [5]): 0 | LD20 (P388 [6]): 250 mg/kg | Optimal dose (P388 [3]): 225 mg/kg

CC(CO)(CO)NCc1cc2ccc3ccccc3c2c2ccccc12
ILS (Mus musculus [4]): 42% | No. of animals survived (Mus musculus [5]): 0 | LD20 (P388 [6]): 15 mg/kg | Optimal dose (P388 [3]): 7.5 mg/kg
